Laboratory results taken from ChEMBL document CHEMBL1145973 (J Med Chem, 2003).
pEC50, pKi: −log10 of the molar value.

How the values were obtained:
Mu-type opioid receptor [1] = target: T1, Mu-type opioid receptor (Homo sapiens, UniProt P35372); assay: Efficacy for Opioid receptor mu 1-mediated [35S]GTP-gamma-S incorporation into CHO membrane preparations; format: functional
[2] = target: Kappa-type opioid receptor (Cavia porcellus, UniProt P41144); assay: Displacement of 3H-U-69,593 from Opioid receptor kappa 1 in guinea pig cerebellum preparation; format: tissue-based
Sequence of Kappa-type opioid receptor (P41144 whole entry): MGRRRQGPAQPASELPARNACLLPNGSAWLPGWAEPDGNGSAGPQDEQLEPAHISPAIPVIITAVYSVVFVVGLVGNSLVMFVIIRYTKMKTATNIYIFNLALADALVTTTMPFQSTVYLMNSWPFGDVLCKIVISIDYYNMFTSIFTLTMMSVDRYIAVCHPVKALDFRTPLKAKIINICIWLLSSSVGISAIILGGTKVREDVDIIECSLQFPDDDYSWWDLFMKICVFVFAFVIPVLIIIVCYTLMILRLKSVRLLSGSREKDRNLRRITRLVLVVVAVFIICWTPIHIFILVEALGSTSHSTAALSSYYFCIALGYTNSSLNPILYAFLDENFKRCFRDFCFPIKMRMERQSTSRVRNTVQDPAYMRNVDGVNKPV

[3] = target: Delta-type opioid receptor (Homo sapiens, UniProt P41143); assay: Displacement of [3H]diprenorphine from human Opioid receptor delta 1 epressing HEK293 cells; format: cell-based
Sequence of Delta-type opioid receptor (P41143 whole entry): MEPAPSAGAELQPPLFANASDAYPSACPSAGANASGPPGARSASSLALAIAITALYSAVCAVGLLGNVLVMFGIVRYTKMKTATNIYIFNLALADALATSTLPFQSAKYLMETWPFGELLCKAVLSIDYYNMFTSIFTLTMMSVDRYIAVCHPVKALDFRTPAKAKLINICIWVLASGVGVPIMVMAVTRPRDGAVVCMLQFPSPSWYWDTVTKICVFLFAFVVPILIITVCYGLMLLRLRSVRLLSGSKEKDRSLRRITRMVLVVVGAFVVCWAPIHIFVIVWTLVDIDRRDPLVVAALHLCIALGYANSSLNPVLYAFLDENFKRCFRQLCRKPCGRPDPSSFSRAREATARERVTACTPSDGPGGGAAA
Procedure, shortened: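 Human DOR-1 stably transfected into HEK-293 cells; competition binding against 3H-diprenorphine. Mean ± SD of duplicate measurements.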

Mu-type opioid receptor [4] = target: T1, Mu-type opioid receptor; assay: Displacement of [3H]DAMGO from human Opioid receptor mu 1 expressing CHO cells; format: cell-based
[5] = target: Opioid receptors; mu & delta (Homo sapiens) (UniProt P41143+P35372); assay: Relative affinity for delta and mu opioid receptors; format: protein assay
Sequence of Opioid receptors; mu & delta (Homo sapiens) (P35372 whole entry, looked up): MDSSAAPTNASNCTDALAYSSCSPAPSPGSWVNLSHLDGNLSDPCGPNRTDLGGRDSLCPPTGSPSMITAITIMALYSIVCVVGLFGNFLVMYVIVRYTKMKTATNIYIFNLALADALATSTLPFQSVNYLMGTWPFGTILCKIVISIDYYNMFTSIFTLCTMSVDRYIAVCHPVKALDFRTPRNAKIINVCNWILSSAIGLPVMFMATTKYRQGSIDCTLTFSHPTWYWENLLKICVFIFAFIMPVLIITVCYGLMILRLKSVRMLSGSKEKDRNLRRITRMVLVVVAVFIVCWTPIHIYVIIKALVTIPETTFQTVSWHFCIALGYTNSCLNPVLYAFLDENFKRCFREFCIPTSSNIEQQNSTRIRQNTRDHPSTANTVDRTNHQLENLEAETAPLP
Sequence of Opioid receptors; mu & delta (Homo sapiens) (P41143 whole entry, looked up): as the sequence (P41143 whole entry) above

[6] = target: Opioid receptors; mu & kappa (Homo sapiens) (UniProt P41145+P35372); assay: Relative affinity for kappa 1 and mu opioid receptors; format: protein assay
Sequence of Opioid receptors; mu & kappa (Homo sapiens) (P35372 whole entry, looked up): as the sequence (P35372 whole entry, looked up) above
Sequence of Opioid receptors; mu & kappa (Homo sapiens) (P41145 whole entry, looked up): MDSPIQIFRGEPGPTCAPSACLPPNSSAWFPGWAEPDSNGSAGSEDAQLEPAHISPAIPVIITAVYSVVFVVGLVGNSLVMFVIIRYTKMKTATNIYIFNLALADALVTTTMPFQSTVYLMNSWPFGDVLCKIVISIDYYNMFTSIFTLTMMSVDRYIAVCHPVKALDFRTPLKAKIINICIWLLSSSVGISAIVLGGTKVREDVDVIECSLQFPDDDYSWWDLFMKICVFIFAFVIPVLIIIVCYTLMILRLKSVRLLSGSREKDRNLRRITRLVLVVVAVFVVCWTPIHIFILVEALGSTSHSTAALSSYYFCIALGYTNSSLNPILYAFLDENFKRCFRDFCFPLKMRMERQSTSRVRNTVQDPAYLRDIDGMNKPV
Procedure, shortened: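 Ratio of Ki at KOR, from 3H-U-69,593 competition in guinea pig cerebellum, to Ki at MOR, from 3H-DAMGO competition on hMOR-1 in CHO cells.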

Mu-type opioid receptor [7] = target: T1, Mu-type opioid receptor; assay: Compound tested at 10 uM for the ability to induce Opioid receptor mu 1-mediated binding of [35S]GTP-gamma-S to G proteins in CHO membrane preparations; format: functional, cell membranes
Procedure, shortened: (§1)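 Human MOR-1 stably transfected into CHO cells; membrane preparations incubated with GDP and test compound at 10 µM. Specific [35S]GTP-γ-S binding to G proteins is expressed as a percentage of DAMGO-induced specific binding. Mean ± SD of quadruplicate measurements.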

Mu-type opioid receptor [8] = target: T1, Mu-type opioid receptor; assay: Specific binding of GTP-gamma -35S to G proteins in CHO membrane preparation stably transfected with human Opioid receptor mu 1 in the presence of GDP and 10 uM compound; format: cell membranes; procedure, shortened: as §1

T1 sequence (P35372 whole entry): as the sequence (P35372 whole entry, looked up) above

With `Cc1cc(O)cc(C)c1C[C@H](N)[C@@H](O)C/C=C/[C@@H](O)[C@@H](Cc1ccccc1)C(=O)NCCc1ccccc1` the GTP-gamma35S bound (Mu-type opioid receptor [1]) was 48%, the pKi [2] was 7.19 and the pKi [3] was 7.59. For the same compound, the pKi (Mu-type opioid receptor [4]) was 9.43, the Ratio [5] was 70 and the Ratio [6] was 170.
Compound `Cc1cc(O)cc(C)c1C[C@H](N)[C@@H](O)C/C=C/[C@@H](O)[C@H](Cc1ccccc1)C(=O)NCCc1ccccc1` has a GTP-gamma35S bound (Mu-type opioid receptor [1]) of 52%, a pKi [2] of 7.22 and a pKi [3] of 6.92. The pKi (Mu-type opioid receptor [4]) was 9.19, the Ratio [5] was 190 and the Ratio [6] was 94.
In the case of `Cc1cc(O)cc(C)c1C[C@H](N)[C@@H](O)C/C=C/[C@@H](O)[C@@H](Cc1ccccc1)C(=O)N[C@@H](Cc1ccccc1)C(N)=O`, the pEC50 (Mu-type opioid receptor [7]) was 8.10, the GTP-gamma35S bound (Mu-type opioid receptor [1]) was 75% and the pKi [2] was 7.68. It also gave a pKi [3] of 7.44, a pKi (Mu-type opioid receptor [4]) of 9.38 and a Ratio [5] of 86. For the same compound, the Ratio [6] was 49.
Work on `Cc1cc(O)cc(C)c1C[C@H](N)[C@@H](O)C/C=C/[C@@H](O)[C@H](Cc1ccccc1)C(=O)N[C@@H](Cc1ccccc1)C(N)=O` yielded a GTP-gamma35S bound (Mu-type opioid receptor [1]) of 32%, a pKi [2] of 7.30 and a pKi [3] of 6.64. It also gave a pKi (Mu-type opioid receptor [4]) of 8.92, a Ratio [5] of 190 and a Ratio [6] of 41.
For `NC(=O)[C@H](Cc1ccccc1)NC(=O)[C@H](Cc1ccccc1)NC(=O)[C@H]1CCCN1C(=O)[C@@H](N)Cc1ccccc1`, the GTP-gamma35S bound (Mu-type opioid receptor [1]) was 100%, the Ratio [5] was […] and the Ratio [6] was […].
`Cc1cc(O)cc(C)c1C[C@H](N)[C@@H](O)C/C=C/[C@H](O)[C@@H](Cc1ccccc1)C(=O)NCCc1ccccc1` gave a GTP-gamma35S bound (Mu-type opioid receptor [1]) of 40%, a pKi [2] of 7.38 and a pKi [3] of 7.00. For the same compound, the pKi (Mu-type opioid receptor [4]) was 9.54, the Ratio [5] was 340 and the Ratio [6] was 140.
`Cc1cc(O)cc(C)c1C[C@H](N)[C@H](O)C/C=C/[C@H](O)[C@@H](Cc1ccccc1)C(=O)NCCc1ccccc1` gave a pEC50 (Mu-type opioid receptor [7]) of 7.31, a GTP-gamma35S bound (Mu-type opioid receptor [1]) of 49% and a pKi [2] of 7.29. It also gave a pKi [3] of 6.91, a pKi (Mu-type opioid receptor [4]) of 9.62 and a Ratio [5] of 510. It also gave a Ratio [6] of 210.
Work on `Cc1cc(O)cc(C)c1C[C@H](N)[C@@H](O)C/C=C/[C@H](O)[C@@H](Cc1ccccc1)C(=O)O[C@@H](Cc1ccccc1)C(N)=O` yielded a GTP-gamma35S bound (Mu-type opioid receptor [1]) of 47%, a pKi [2] of 6.90 and a pKi [3] of 7.68. The Ratio [5] was 46 and the Ratio [6] was 280.
`Cc1cc(O)cc(C)c1C[C@H](N)[C@@H](O)C/C=C/[C@H](O)[C@@H](Cc1ccccc1)C(=O)N[C@H](CO)Cc1ccccc1` showed a GTP-gamma35S bound (Mu-type opioid receptor [1]) of 44%, a pKi [2] of 7.16 and a pKi [3] of 7.27. The pKi (Mu-type opioid receptor [4]) was 9.80, the Ratio [5] was 340 and the Ratio [6] was 430.
Compound `Cc1cc(O)cc(C)c1C[C@H](N)[C@@H](O)C/C=C/[C@H](O)[C@@H](Cc1ccccc1)C(=O)O[C@H](CO)Cc1ccccc1` has a GTP-gamma35S bound (Mu-type opioid receptor [8]) of 62%, a pKi [2] of 7.07 and a pKi [3] of 7.77. For the same compound, the pKi (Mu-type opioid receptor [4]) was 9.36, the Ratio [5] was 39 and the Ratio [6] was 190.
`Cc1cc(O)cc(C)c1C[C@H](N)[C@H](O)C/C=C/[C@@H](O)[C@@H](Cc1ccccc1)C(=O)N[C@@H](Cc1ccccc1)C(N)=O` gave a GTP-gamma35S bound (Mu-type opioid receptor [1]) of 43%, a pKi [2] of 7.60 and a pKi [3] of 7.07. It also gave a pKi (Mu-type opioid receptor [4]) of 8.80, a Ratio [5] of 53 and a Ratio [6] of 16.
For `Cc1cc(O)cc(C)c1C[C@H](N)[C@H](O)C/C=C/[C@@H](O)[C@@H](Cc1ccccc1)C(=O)NCCc1ccccc1`, the GTP-gamma35S bound (Mu-type opioid receptor [1]) was 27%, the pKi [2] was 7.16 and the pKi [3] was 7.18. For the same compound, the pKi (Mu-type opioid receptor [4]) was 9.14, the Ratio [5] was 91 and the Ratio [6] was 96.
Compound `Cc1cc(O)cc(C)c1C[C@H](N)[C@@H](O)C/C=C/[C@H](O)[C@@H](Cc1ccccc1)C(=O)N[C@@H](Cc1ccccc1)C(N)=O` has a GTP-gamma35S bound (Mu-type opioid receptor [1]) of 35%, a pKi [2] of 7.66 and a pKi [3] of 7.40. For the same compound, the pKi (Mu-type opioid receptor [4]) was 9.77, the Ratio [5] was 230 and the Ratio [6] was 130.
In the case of `NC(=O)[C@H](Cc1ccccc1)NC(=O)[C@H](Cc1ccccc1)NC(=O)[C@@H]1CCCN1C(=O)[C@@H](N)Cc1ccccc1`, the pEC50 (Mu-type opioid receptor [7]) was 7.51, the pKi [2] was 4.98 and the pKi ([3]; hek293) was […]. It also gave a pKi (Mu-type opioid receptor [4]; cho) of 9.16.
For `Cc1cc(O)cc(C)c1C[C@H](N)[C@@H](O)C/C=C/[C@H](O)[C@@H](Cc1ccccc1)C(=O)OCCc1ccccc1`, the pEC50 (Mu-type opioid receptor [7]) was 8.38, the GTP-gamma35S bound (Mu-type opioid receptor [1]) was 79% and the pKi [3] was 7.25. It also gave a pKi (Mu-type opioid receptor [4]) of 9.62.
In the case of `Cc1cc(O)cc(C)c1C[C@H](N)[C@H](O)C/C=C/[C@H](O)[C@@H](Cc1ccccc1)C(=O)N[C@@H](Cc1ccccc1)C(N)=O`, the GTP-gamma35S bound (Mu-type opioid receptor [1]) was 14%, the pKi [2] was 7.82 and the pKi [3] was 7.34. The pKi (Mu-type opioid receptor [4]) was 8.92, the Ratio [5] was 38 and the Ratio [6] was 13.
